# TRPC4 potent: allosterically enhances the mouse TRPC4 cation channel. HEK293 TRPC4beta/mu-opioid, DAMGO EC20, Fluo-4 Ca2+ flux; stronger effect = higher value. B-score at 10 µM. 310,000 tested, 0.42% active. AID 2227;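 active means B-score of calcium response area above 5 SD of library B-scores, with initial fluorescence ratio within 5 SD of library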;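 further: B-score of integrated fluorescence ratio over time as area under calcium response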
# Target sequence (Q9QUQ5 whole entry, looked up): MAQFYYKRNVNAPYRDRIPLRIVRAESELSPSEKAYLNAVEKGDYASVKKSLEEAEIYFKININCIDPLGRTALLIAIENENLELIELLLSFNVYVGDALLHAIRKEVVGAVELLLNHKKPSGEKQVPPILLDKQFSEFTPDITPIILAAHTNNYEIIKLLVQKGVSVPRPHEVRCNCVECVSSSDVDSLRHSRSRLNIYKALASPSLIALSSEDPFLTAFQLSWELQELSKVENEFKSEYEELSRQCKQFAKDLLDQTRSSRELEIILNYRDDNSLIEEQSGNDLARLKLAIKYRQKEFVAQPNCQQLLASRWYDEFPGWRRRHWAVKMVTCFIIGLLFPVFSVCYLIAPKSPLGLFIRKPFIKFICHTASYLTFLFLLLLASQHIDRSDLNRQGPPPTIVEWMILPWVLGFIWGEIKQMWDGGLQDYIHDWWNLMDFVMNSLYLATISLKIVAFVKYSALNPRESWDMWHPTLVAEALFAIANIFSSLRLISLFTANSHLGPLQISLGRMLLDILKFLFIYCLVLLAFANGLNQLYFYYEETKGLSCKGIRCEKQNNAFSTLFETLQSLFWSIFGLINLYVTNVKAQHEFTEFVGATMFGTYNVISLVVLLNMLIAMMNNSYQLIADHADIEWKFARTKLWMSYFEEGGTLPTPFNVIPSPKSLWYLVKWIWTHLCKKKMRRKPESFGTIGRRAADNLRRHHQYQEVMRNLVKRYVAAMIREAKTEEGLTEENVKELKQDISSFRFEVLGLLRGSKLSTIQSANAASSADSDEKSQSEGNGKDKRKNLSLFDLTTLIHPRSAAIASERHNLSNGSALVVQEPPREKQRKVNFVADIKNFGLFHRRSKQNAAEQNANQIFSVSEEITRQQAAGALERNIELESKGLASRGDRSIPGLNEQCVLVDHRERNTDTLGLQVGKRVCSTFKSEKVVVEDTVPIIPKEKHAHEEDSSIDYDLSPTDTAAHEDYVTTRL
# TRPC6 activator: activates the mouse TRPC6 cation channel. Q61143. HEK293-TRPC6 membrane potential dye fluorescence; stronger effect = higher value. B-score at 10 µM. 310,000 tested, 0.13% active. AID 2550;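 active means B-score of the integrated fluorescence ratio above library mean plus 3 SD, and starting fluorescence ratio within library mean plus 5 SD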;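 further: higher score means more depolarization so channel activation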
# TRPC6 inh: blocks the mouse TRPC6 cation channel; B-score at 10 µM; 310,000 tested, 1.1% active; HEK293-TRPC6, membrane potential dye, ACh-evoked depolarization; stronger effect = lower value; AID 2553; Q61143;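 active means B-score under library mean minus 3 SD, initial fluorescence not abnormally high, positive integrated signal ratio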;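 further: B-score derived from integrated fluorescence ratio over the kinetic read; more negative B-score means stronger inhibition of depolarization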
# TRPC4 act: activators of mouse TRPC4 channel; B-score at 10 µM; HEK293 TRPC4beta/mu-opioid, Fluo4 calcium fluorescence; stronger effect = higher value; 310,000 tested, 0.49% active;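 active means B-score above 5 SD of library B-scores, and initial fluorescence ratio not above library mean plus 5 SD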;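 further: positive B-score marks a calcium rise read as TRPC4 activation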
#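 Test system: HEK293 cells stably co-expressing mouse TRPC4beta and mu-opioid receptor | Schedule: Fluo4 dye loading 45 min at room temperature, 110 s recording | Measured by: Kinetic Fluo4 calcium fluorescence, 5 s baseline at 1 Hz | Evaluation: B score of integrated ratio | Controls: Buffer (low) and maximal DAMGO (high)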
# TRPC4 inh: blocks the mouse TRPC4 cation channel; 300,000 tested, 0.39% active; Q9QUQ5; B-score at 10 µM; HEK293 TRPC4beta/mu-opioid, DAMGO-evoked Fluo4 calcium flux; stronger effect = lower value;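 active means B-score over 3 SD under the library average, no early fluorescence shift, positive overall ratio signal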
#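 Signal: kinetic Fluo4 fluorescence imaging of calcium influx. Material: stable TRPC4beta/mu-opioid receptor HEK293 cells. Probe or stimulus: DAMGO in two steps, submaximal then maximal.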
# TRPC4 sel inh 2: second check of whether TRPC6 inhibitors also affect mouse TRPC4; shares compounds with TRPC6 inh; 920 tested, 42% active; inhibition, % at 10 µM; HEK293 TRPC4/MOR, membrane potential dye fluorescence; channel activated by saturating DAMGO dose; AID 2776;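 active means compounds whose fluorescence signal differed from control wells by over 3 SD, either direction, in both duplicate plates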
# TRPC4 spec: selectivity of TRPC6 inhibitors: effect on mouse TRPC4; shares compounds with TRPC6 inh; HEK293 TRPC4/mu-opioid, membrane potential fluorescence; activity change, negative = inhibition, % at 10 µM; 920 tested, 61% active; AID 2777;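 active means rise or fall in signal beyond 3 SD of buffer-only wells in both replicate plates, either sign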;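 further: integrated kinetic ratio of fluorescence range over baseline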
# HEK293 MPD ctr 2-1: second counter-screen for TRPC6 inhibitors: parental HEK293 cells; shares compounds with TRPC6 inh; parental HEK293 membrane potential dye fluorescence; maximal acetylcholine challenge after compound addition; signal change vs control, % at 10 µM; 920 tested, 31% active;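 active means membrane potential signal moving either way by over 3 SD of the maximum-effect control, in both duplicate plates, meaning non-specific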
# HEK293 MPD ctr-1: parental HEK293 nonspecific activity of TRPC6 inhibitors. parental HEK293 membrane potential dye fluorescence. shares compounds with TRPC6 inh. membrane potential signal change, % at 10 µM. 920 tested, 60% active;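 active means membrane potential signal shifting up or down by more than 3 SD of buffer-only wells, on both duplicate plates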
# HEK293 MPD ctr-2: checks TRPC6 modulator effects in parental HEK293 cells; shares compounds with TRPC6 inh; membrane potential dye fluorescence; membrane potential signal change, % at 10 µM; 2,400 tested, 51% active; AID 488924;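 active means membrane potential signal moves up or down beyond 5 SD from buffer-only wells, on both duplicate plates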
# HEK293 MPD ctr 2-2: second check of TRPC6 modulator effects in parental HEK293 cells; shares compounds with TRPC6 inh; membrane potential dye fluorescence; after compound, maximal acetylcholine stimulation; inhibition, % at 10 µM; 2,400 tested, 14% active;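 active means membrane potential signal drops by more than 5 SD from the mean control signal, in both duplicate plates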;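 further: plate controls were acetylcholine ECmax control wells for no effect and buffer only wells for full effect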
# TRPC4/MOR mod: tests whether TRPC6 modulators also affect mouse TRPC4. shares compounds with TRPC6 inh. HEK293 TRPC4/mu-opioid, membrane potential fluorescence. percent change from control (negative = decrease, positive = increase), % at 10 µM. 2,400 tested, 69% active. AID 488927;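 active means membrane potential signal moved up or down beyond 5 SD of buffer control wells, in both duplicate plates, actives on both sides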;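 further: plate controls were assay buffer wells for no effect and DAMGO maximal-effect wells for full effect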
# TRPC4/MOR inh 2: second check of whether TRPC6 modulators also affect mouse TRPC4; shares compounds with TRPC6 inh; HEK293 TRPC4/mu-opioid, membrane potential dye fluorescence; stimulated with maximal-effect DAMGO; inhibition, % at 10 µM; 2,400 tested, 55% active;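 active means drop in membrane potential signal beyond 5 SD of the control wells in both duplicate plates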;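 further: TRPC4 counter screen for TRPC6 hits run under conditions tuned for TRPC6 not TRPC4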
# TRPC6 block conf: mouse TRPC6 inhibitor confirmation. 3,300 tested, 43% active. AID 488960. inhibition, % at 10 µM. HEK293-TRPC6, membrane potential dye, ACh-evoked depolarization. shares compounds with TRPC6 inh;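 active means fluorescence ratio falls more than 5 SD below the full-stimulation control mean, in both duplicate runs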;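 further: integrated fluorescence ratio of peak minus minimum over baseline after agonist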
# TRPC6 act conf: confirmation of mouse TRPC6 activators; shares compounds with TRPC6 inh; HEK293-TRPC6 membrane potential dye fluorescence, FDSS; activation, % at 10 µM; 2,800 tested, 11% active; AID 488961;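 active means ratio signal rise beyond 5 SD above unstimulated control wells' mean, seen in both duplicate runs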;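 further: plate controls were buffer EC0 wells for no effect and acetylcholine ECmax response for full effect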
# The depositor's hits bear a star; i = inactive; . = no result shown; ! = a repeat was not active. An excerpt weighted towards active compounds, which were near 2.3% of everything screened.
SMILES,TRPC4 potent,TRPC6 activator,TRPC6 inh,TRPC4 act,TRPC4 inh,HEK293 MPD ctr-2,HEK293 MPD ctr 2-2,TRPC4/MOR mod,TRPC4/MOR inh 2,TRPC6 block conf,TRPC6 act conf,others
Cc1cc(C(=O)CN2C(=O)C(=O)N(Cc3ccccc3)C2=O)c(C)n1-c1ccc2c(c1)OCCO2,i,i,i,i,i,.,.,.,.,.,.,
O=C(C[n+]1ccccc1)N1c2ccccc2Sc2ccccc21,i,i,-7.86*,i,i,i,82.0%*,i,i,82.0%*,i,
COC(=O)c1[nH]c2ccc(Br)cc2c1NC(=O)CN1CCN(C2CCCCC2)CC1,i,i,-16.8*,i,i,.,.,.,.,94.1%*,i,TRPC4 sel inh 2=29.5%*;TRPC4 spec=-24.1%*;HEK293 MPD ctr 2-1=20.0%*;HEK293 MPD ctr-1=-268.5%*
CCOc1ccc(NC(=S)N(CCCN2CCCC2)Cc2cccn2Cc2ccc(Cl)cc2)cc1,i,i,-5.16*,i,i,i,i,i,53.0%*,i,i,
Cc1cccc(N2CCN(C(=O)C(C)n3nc(C)n4c(cc5occc54)c3=O)CC2)c1C (stereo not given),i,i,-5.07*,i,i,i,i,13.5%*,i,i,.,
O=S(=O)(NCCCSc1ccccc1)c1ccccc1F,i,i,i,i,i,.,.,.,.,.,.,
COc1ccc(S(=O)(=O)NC2CC(=O)N(c3cccc(F)c3)C2)cc1OC (stereo not given),i,i,i,i,i,.,.,.,.,.,.,
O=C(CNS(=O)(=O)c1c(Cl)cccc1Cl)OCc1csc(-c2ccccc2)n1,i,i,i,i,i,.,.,.,.,.,.,
CCOC(=O)c1c(NC(=O)C2C3C=CC(CC3)C2C(=O)O)sc(C)c1CC (stereo not given),i,12.4*,i,i,i,109.5%*,i,21.0%*,i,i,60.5%*,
CS(=O)(=O)c1cccc(C(=O)Nc2ccc3c(c2)OCCCO3)c1,i,i,i,i,i,.,.,.,.,.,.,
CCN(CC)Cc1cc(Nc2ccnc3cc(Cl)ccc23)ccc1O,i,i,-5.72*!,i,i,-184.5%*,i,-33.5%*,51.5%*,i,i,
Cc1ccc(-n2nnnc2SCC(=O)Nc2ccc(N3CCN(C)CC3)cc2)c(C)c1,i,i,i,i,i,.,.,.,.,.,.,
COc1ccc(NC(=O)c2ccc(N3CCOCC3)nc2)cc1,i,i,i,i,i,.,.,.,.,.,.,
Cn1c(SCC(=O)NCCc2ccccc2)ncc(C(=O)Nc2ccccc2)c1=O,i,i,i,i,i,.,.,.,.,.,.,
N=c1c(C(=O)NC2CCCC2)cc2c(=O)n3ccccc3nc2n1C1CCCC1,i,i,-10.8*,i,i,-144.0%*,62.0%*,-31.0%*,58.0%*,55.5%*,i,
CCOc1ccc(NC(=S)NCc2ccc3[nH]c(C)cc3c2)cc1,i,i,-8.05*,i,i,.,.,.,.,i,i,TRPC4 sel inh 2=i;TRPC4 spec=-9.5%*;HEK293 MPD ctr 2-1=i;HEK293 MPD ctr-1=-150.0%*
O=C(NCc1ccccc1)C(c1ccc(F)cc1)N(C(=O)c1csnn1)c1ccccc1 (stereo not given),i,i,i,i,i,.,.,.,.,.,.,
O=C(C[n+]1cc2ccccc2c2ccccc21)c1ccccc1,i,i,-9.85*,49*,-7*,.,.,.,.,i,i,TRPC4 sel inh 2=33.0%*;TRPC4 spec=0.9%*;HEK293 MPD ctr 2-1=i;HEK293 MPD ctr-1=-486.0%*
Cn1cc([N+](=O)[O-])c(C(=O)N2CCN(Cc3ccc4c(c3)OCO4)CC2)n1,i,i,i,i,i,.,.,.,.,.,.,
CCN1CCCc2cc(CN(CCN3CCOCC3)C(=O)Nc3ccc(C)c(C)c3)ccc21,i,i,-5.02*,i,i,i,i,i,41.0%*,i,i,
Cc1ccc(NC(=O)C2C3C=CC4(O3)C2C(=O)N(CCCN2CCCC2)C4C(=O)NC2CCCCC2)cc1Cl (stereo not given),i,i,i,i,i,.,.,.,.,.,.,
NS(=O)(=O)c1ccc(CCNC(=O)CNS(=O)(=O)c2cccc(Br)c2)cc1,i,i,i,i,i,.,.,.,.,.,.,
CSC(=S)NCc1cccnc1,i,i,i,i,i,.,.,.,.,.,.,
O=C(CSCc1ccc(F)cc1)N1CCN(c2ccc(F)cc2)CC1,i,i,-5.37*,i,i,i,i,i,i,i,i,
O=C1N/C(=C/c2ccc(N3CCOCC3)o2)C(=O)N1c1cccc(Cl)c1,i,19*,i,i,i,119.5%*,i,33.5%*,i,i,i,
Cc1cccc2sc(N(CCCN(C)C)C(=O)c3ccco3)nc12,i,i,-6.78*,i,i,.,.,.,.,99.4%*,i,TRPC4 sel inh 2=24.0%*;TRPC4 spec=-19.4%*;HEK293 MPD ctr 2-1=9.0%*;HEK293 MPD ctr-1=i
Cc1cc(C)n(C(=O)CNC(=O)c2cccc(Cl)c2)n1,i,i,i,i,i,.,.,.,.,.,.,
Cc1ccc(C(=O)Nc2nc3ccccc3n2CCN2CCCC2)cc1,i,i,-11.2*,i,i,-130.5%*,74.0%*,-30.5%*,88.5%*,91.5%*,i,
O=C(Cc1ccc([N+](=O)[O-])cc1)c1c(O)cc(O)cc1O,i,i,-5.55*,i,i,-61.5%*,i,-19.0%*,52.5%*,52.0%*,i,
